Measured values: ChEMBL document CHEMBL1152365, “First experimental identification of Ras-inhibitor binding interface using a water-soluble Ras ligand” (Bioorg Med Chem Lett, 2009)
The source made the active and inactive calls. No cut-off for these calls is given here.

How the values were obtained:
[1] = Solubility in water; assay type: physicochemical; settings: buffer
[2] = Solubility in TRIS buffer; assay type: physicochemical
[3] = target: GTPase HRas (Homo sapiens) (UniProt P01112); experiment: Binding affinity to H-Ras(1-166) expressed in BL21 De3 Escherichia coli by isothermal titration calorimetric study
Sequence of GTPase HRas (Homo sapiens) (P01112 whole entry, looked up): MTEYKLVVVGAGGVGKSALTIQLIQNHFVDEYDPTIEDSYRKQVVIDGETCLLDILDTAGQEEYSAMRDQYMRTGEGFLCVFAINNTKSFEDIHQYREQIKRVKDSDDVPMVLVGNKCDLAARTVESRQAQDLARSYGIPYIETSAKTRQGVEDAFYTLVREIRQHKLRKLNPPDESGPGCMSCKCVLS

[4] = target: GTPase HRas (Homo sapiens) (UniProt P01112); experiment: Binding affinity to hexa-histidine tagged H-Ras.GDP(1-166) expressed in BL21 De3 Escherichia coli by NMR binding experiment
[5] = test system: NIH3T3; experiment: Antiproliferative activity against mouse NIH/3T3 cells assessed as morphological changes at 150 uM after 48 hrs; assay type: functional, cell-based
[6] = target: T1, Ras-specific guanine nucleotide-releasing factor 1 (Homo sapiens) (UniProt Q13972); experiment: Inhibition of GST-tagged Ras-GRF1-catalyzed exchange of bound GDP on histidine-tagged recombinant H-Ras expressed in Escherichia coli M15 at 100 uM by luminescence spectrometry
T1 sequence (whole entry): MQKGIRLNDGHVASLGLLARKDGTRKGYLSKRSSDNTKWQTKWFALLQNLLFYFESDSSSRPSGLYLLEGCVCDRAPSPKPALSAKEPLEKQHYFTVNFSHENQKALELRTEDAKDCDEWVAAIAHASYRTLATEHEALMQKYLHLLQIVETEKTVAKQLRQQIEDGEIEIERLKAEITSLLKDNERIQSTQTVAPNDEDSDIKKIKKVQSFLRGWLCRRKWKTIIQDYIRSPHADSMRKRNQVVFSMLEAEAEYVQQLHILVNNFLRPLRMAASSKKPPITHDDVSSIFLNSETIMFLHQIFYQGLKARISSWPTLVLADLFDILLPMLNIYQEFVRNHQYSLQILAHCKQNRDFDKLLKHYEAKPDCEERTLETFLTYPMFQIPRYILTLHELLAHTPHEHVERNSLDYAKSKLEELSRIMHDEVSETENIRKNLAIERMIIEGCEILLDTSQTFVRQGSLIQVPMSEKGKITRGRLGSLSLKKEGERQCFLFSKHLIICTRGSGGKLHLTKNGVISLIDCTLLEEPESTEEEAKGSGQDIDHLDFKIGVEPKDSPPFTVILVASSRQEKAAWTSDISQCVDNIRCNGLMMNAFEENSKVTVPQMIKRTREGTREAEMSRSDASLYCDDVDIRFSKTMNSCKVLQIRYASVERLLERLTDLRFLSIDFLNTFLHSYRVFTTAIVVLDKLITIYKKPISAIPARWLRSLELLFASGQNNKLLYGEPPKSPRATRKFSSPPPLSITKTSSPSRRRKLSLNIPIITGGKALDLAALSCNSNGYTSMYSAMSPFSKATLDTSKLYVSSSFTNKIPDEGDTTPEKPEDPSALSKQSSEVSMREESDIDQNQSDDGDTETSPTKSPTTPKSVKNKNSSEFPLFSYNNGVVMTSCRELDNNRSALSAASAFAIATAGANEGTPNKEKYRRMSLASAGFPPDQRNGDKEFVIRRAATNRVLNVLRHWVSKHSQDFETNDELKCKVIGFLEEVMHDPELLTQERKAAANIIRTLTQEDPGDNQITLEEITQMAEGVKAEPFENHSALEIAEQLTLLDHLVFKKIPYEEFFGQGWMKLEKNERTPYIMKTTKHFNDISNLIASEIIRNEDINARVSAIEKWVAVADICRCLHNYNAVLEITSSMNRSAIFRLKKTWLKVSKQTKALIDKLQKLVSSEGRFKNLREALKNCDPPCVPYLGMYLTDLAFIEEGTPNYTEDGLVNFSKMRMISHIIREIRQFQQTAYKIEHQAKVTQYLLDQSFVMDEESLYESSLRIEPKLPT
Outline: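 GDP-to-mantGDP exchange measured on 0.25 µM H-Ras·GDP with […] mantGDP and 0.0625 µM RasGRF1, with compound at 0, 50, 100, 250 or 500 µM. Fluorescence read every second for at least 1500 s. Initial rate taken as first derivative at time 0 and normalized to the no-compound control set at 100. Mean of at least three independent experiments.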

[7] = target: GTPase HRas (Homo sapiens) (UniProt P01112); experiment: Binding affinity to H-Ras expressed in BL21 De3 Escherichia coli assessed as induction of protein denaturation by circular dichroism
[8] = target: GTPase HRas (Homo sapiens) (UniProt P01112); experiment: Binding affinity to H-Ras expressed in BL21 De3 Escherichia coli assessed as damage to protein structure by circular dichroism
[9] = test system: NIH3T3; experiment: Antiproliferative activity against mouse NIH/3T3 cells at 150 uM after 24 hrs by coulter counter; assay type: functional, cell-based
[10] = test system: NIH3T3; experiment: Antiproliferative activity against mouse NIH/3T3 cells at 450 uM after 24 hrs by coulter counter; assay type: functional, cell-based
[11] = Chemical stability at neutral pH by TLC analysis; assay type: physicochemical
Outline: (§1)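 Stability assessed by TLC and HPLC after storage at neutral pH for months.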

[12] = Chemical stability at neutral pH by HPLC analysis; assay type: physicochemical; outline: as §1

solubility [1]: Soluble
solubility [2]: Soluble
Activity [3]: 37 µM
Activity [4]: Active
inhibition [6]: 50%
Activity [7]: inactive
Stability [11]: Stable
Stability [12]: Stable
Structure (SMILES): OC[C@H]1O[C@@H](N(Cc2ccc(O)c(O)c2)OCc2ccccc2)[C@H](O)[C@@H](O)[C@@H]1O
Activity [5]: Active
Activity [8]: inactive
Activity [9]: Active
Activity [10]: Active
